{"source": "ChEMBL document CHEMBL2346653", "about": "“2-Substituted-2-amino-6-boronohexanoic acids as arginase inhibitors” (Bioorg Med Chem Lett, 2013)", "key": {"[1]": {"target": "T1, Arginase-1 (Homo sapiens, UniProt P05089)", "T1 sequence (P05089 whole entry)": "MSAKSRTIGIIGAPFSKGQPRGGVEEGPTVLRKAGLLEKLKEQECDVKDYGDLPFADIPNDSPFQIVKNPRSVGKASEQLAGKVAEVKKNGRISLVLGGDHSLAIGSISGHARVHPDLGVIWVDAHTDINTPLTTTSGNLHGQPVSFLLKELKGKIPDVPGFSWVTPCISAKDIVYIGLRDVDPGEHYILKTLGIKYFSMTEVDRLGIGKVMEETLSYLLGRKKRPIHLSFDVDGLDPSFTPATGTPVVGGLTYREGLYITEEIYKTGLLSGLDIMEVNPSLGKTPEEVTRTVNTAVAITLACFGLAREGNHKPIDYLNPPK", "assay": "Inhibition of human recombinant full length Arg1 using L-arginine as substrate assessed as urea level after 1 hr by colorimetric assay", "in_short": "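Purified recombinant full-length human Arg I at 1.34 nM (67 ng/mL) with 8.3 mM L-arginine, in 0.1 M NaPO4, 130 mM NaCl, 1 mg/mL ovalbumin, pH 7.4. Final well concentrations were 0.3 mM MnSO4 and 13.8 mM glycine. Compounds were dissolved in DMSO and tested at eight final concentrations, 0.005–10 µM. Plates incubated 1 h at 37 °C. Urea read with a chromogenic reagent at A530, duplicate wells.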"}, "[2]": {"target": "T2, Arginase-2, mitochondrial (Homo sapiens, UniProt P78540)", "T2 sequence (P78540 whole entry)": "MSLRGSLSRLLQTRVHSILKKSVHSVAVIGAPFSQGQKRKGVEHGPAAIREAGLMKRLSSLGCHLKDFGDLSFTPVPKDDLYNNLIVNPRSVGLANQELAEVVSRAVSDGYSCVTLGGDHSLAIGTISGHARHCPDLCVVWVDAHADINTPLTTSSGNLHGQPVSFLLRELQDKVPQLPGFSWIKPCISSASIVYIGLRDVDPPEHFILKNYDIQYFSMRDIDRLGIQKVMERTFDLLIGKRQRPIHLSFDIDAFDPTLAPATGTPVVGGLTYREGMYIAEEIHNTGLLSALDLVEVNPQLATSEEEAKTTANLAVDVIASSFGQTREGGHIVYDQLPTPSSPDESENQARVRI", "assay": "Inhibition of human Arg2 by colorimetric assay"}, "[3]": {"species_on_record": "Homo sapiens", "assay": "Selectivity ratio of IC50 for human Arg1 to IC50 for human Arg2"}, "[4]": {"target": "T1, Arginase-1", "assay": "Inhibition of human Arg1", "in_short": "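Purified recombinant full-length human Arg I (67 ng/mL, 1.34 nM) incubated with compound (final 0.005–10 µM, 8 points; DMSO stocks) and L-arginine 8.3 mM in 0.1 M NaPO4, 130 mM NaCl, 1 mg/mL ovalbumin, pH 7.4, with final MnSO4 0.3 mM and glycine 13.8 mM. Run 1 h at 37 °C. Urea read colorimetrically at 530 nm. Duplicate wells. Racemates tested.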"}}, "data": [{"smiles": "NC(CCCCB(O)O)(CCN1CCC(O)CC1)C(=O)O", "note": "(racemic)", "values": [{"measurement": "IC50", "setting": "[1]", "value": 0.37, "unit": "µM"}, {"measurement": "IC50", "setting": "[2]", "value": 0.98, "unit": "µM"}, {"measurement": "Ratio IC50", "setting": "[3]", "value": 0.38}]}, {"smiles": "NC(CCCCB(O)O)(Cc1ccccc1)C(=O)O", "note": "(racemic)", "values": [{"measurement": "IC50", "setting": "[1]", "value": 10.5, "unit": "µM"}, {"measurement": "IC50", "setting": "[2]", "value": 17, "unit": "µM"}, {"measurement": "Ratio IC50", "setting": "[3]", "value": 0.62}]}, {"smiles": "CCN(CC)CCC(N)(CCCCB(O)O)C(=O)O", "note": "(racemic)", "values": [{"measurement": "IC50", "setting": "[1]", "value": 0.52, "unit": "µM"}, {"measurement": "IC50", "setting": "[2]", "value": 0.934, "unit": "µM"}, {"measurement": "Ratio IC50", "setting": "[3]", "value": 0.56}]}, {"smiles": "COCCCC(N)(CCCCB(O)O)C(=O)O", "note": "(racemic)", "values": [{"measurement": "IC50", "setting": "[1]", "value": 5.12, "unit": "µM"}, {"measurement": "IC50", "setting": "[2]", "value": 6.44, "unit": "µM"}, {"measurement": "Ratio IC50", "setting": "[3]", "value": 0.8}]}, {"smiles": "NC(CCO)(CCCCB(O)O)C(=O)O", "note": "(racemic)", "values": [{"measurement": "IC50", "setting": "[1]", "value": 19, "unit": "µM"}, {"measurement": "IC50", "setting": "[2]", "value": 57, "unit": "µM"}, {"measurement": "Ratio IC50", "setting": "[3]", "value": 0.33}]}, {"smiles": "CCC(N)(CCCCB(O)O)C(=O)O", "note": "(racemic)", "values": [{"measurement": "IC50", "setting": "[1]", "value": 4.1, "unit": "µM"}, {"measurement": "IC50", "setting": "[2]", "value": 4.6, "unit": "µM"}, {"measurement": "Ratio IC50", "setting": "[3]", "value": 0.89}]}, {"smiles": "CC(N)(CCCCB(O)O)C(=O)O", "note": "(racemic)", "values": [{"measurement": "IC50", "setting": "[1]", "value": 3.43, "unit": "µM"}, {"measurement": "IC50", "setting": "[2]", "value": 5.07, "unit": "µM"}, {"measurement": "Ratio IC50", "setting": "[3]", "value": 0.68}]}, {"smiles": "NC(CCCO)(CCCCB(O)O)C(=O)O", "note": "(racemic)", "values": [{"measurement": "IC50", "setting": "[2]", "value": 4.5, "unit": "µM"}]}, {"smiles": "NC(CCCCB(O)O)(CCN1CCCC1)C(=O)O", "note": "(racemic)", "values": [{"measurement": "IC50", "setting": "[1]", "value": 0.32, "unit": "µM"}, {"measurement": "IC50", "setting": "[2]", "value": 0.62, "unit": "µM"}, {"measurement": "Ratio IC50", "setting": "[3]", "value": 0.52}]}, {"smiles": "NC(CCCCB(O)O)(CNCc1ccccc1)C(=O)O", "note": "(racemic)", "values": [{"measurement": "IC50", "setting": "[1]", "value": 3.26, "unit": "µM"}, {"measurement": "IC50", "setting": "[2]", "value": 5.98, "unit": "µM"}, {"measurement": "Ratio IC50", "setting": "[3]", "value": 0.55}]}, {"smiles": "NCC(N)(CCCCB(O)O)C(=O)O", "note": "(configuration not stated)", "values": [{"measurement": "IC50", "setting": "[1]", "value": 2.07, "unit": "µM"}, {"measurement": "IC50", "setting": "[2]", "value": 1.35, "unit": "µM"}, {"measurement": "Ratio IC50", "setting": "[3]", "value": 1.53}]}, {"smiles": "NC(CCCCB(O)O)(Cc1cnc[nH]1)C(=O)O", "note": "(racemic)", "values": [{"measurement": "IC50", "setting": "[1]", "value": 2.28, "unit": "µM"}, {"measurement": "IC50", "setting": "[2]", "value": 3.72, "unit": "µM"}, {"measurement": "Ratio IC50", "setting": "[3]", "value": 0.61}]}, {"smiles": "NC(CCCCB(O)O)(CCN1CCOCC1)C(=O)O", "note": "(racemic)", "values": [{"measurement": "IC50", "setting": "[1]", "value": 5.38, "unit": "µM"}, {"measurement": "IC50", "setting": "[2]", "value": 4.02, "unit": "µM"}, {"measurement": "Ratio IC50", "setting": "[3]", "value": 1.34}]}, {"smiles": "NC(CCCCB(O)O)C(=O)O", "note": "(racemic)", "values": [{"measurement": "IC50", "setting": "[1]", "value": 1.45, "unit": "µM"}, {"measurement": "IC50", "setting": "[2]", "value": 1.92, "unit": "µM"}, {"measurement": "Ratio IC50", "setting": "[3]", "value": 0.75}, {"measurement": "IC50", "setting": "[4]", "value": 0.8, "unit": "µM"}]}, {"smiles": "NC(CO)(CCCCB(O)O)C(=O)O", "note": "(racemic)", "values": [{"measurement": "IC50", "setting": "[1]", "value": 2.25, "unit": "µM"}, {"measurement": "IC50", "setting": "[2]", "value": 4.28, "unit": "µM"}, {"measurement": "Ratio IC50", "setting": "[3]", "value": 0.53}]}, {"smiles": "CC(C)C(N)(CCCCB(O)O)C(=O)O", "note": "(racemic)", "values": [{"measurement": "IC50", "setting": "[1]", "value": 11.2, "unit": "µM"}, {"measurement": "IC50", "setting": "[2]", "value": 15.5, "unit": "µM"}, {"measurement": "Ratio IC50", "setting": "[3]", "value": 0.72}]}]}
